≈ marks a conversion by molar mass, not a printed value.
What was measured:
[1] = Aqueous solubility in fasted state simulated intestinal fluid at pH 6.5 by LC/UV analysis; type: physicochemical
Hepatitis C virus [2] = assay: Antiviral activity against Hepatitis C virus genotype 1a infected in human HuH7 cells after 48 hrs by luciferase reporter gene assay; type: functional, organism-based, Hepacivirus hominis; details: subtype 1a, Huh-7, 48 h
[3] = Plasma protein binding in CD rat at 5 uM after 4 hrs by rapid equilibrium dialysis method; type: ADME, cell-free; details: read-out: PPB (converted)
[4] = Plasma protein binding in cynomolgus monkey at 5 uM after 4 hrs by rapid equilibrium dialysis method; type: ADME, cell-free, Macaca fascicularis; details: read-out: PPB (converted)
[5] = AUC (0 to 24 hrs) in CD rat at 300 mg/kg, po by LC/MS/MS analysis; type: ADME, organism-based; design: time < 24 hr, dose 300 mg/kg, route oral; details: plasma
Summary of the method: (§1)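 CD rats were given a single oral dose of 300 mg/kg of parent suspension or of prodrug. Plasma was assayed for the parent drug and for uncleaved prodrug.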

Rattus norvegicus [6] = species: Rattus norvegicus; assay: Cardiovascular toxicity in rat after 7 days; type: organism-based; details: in vivo, 168 h
[7] = Plasma protein binding in human at 5 uM after 4 hrs by rapid equilibrium dialysis method; type: ADME, cell-free; details: read-out: PPB (converted)
[8] = Displacement of [3H]-3-(1-(3-chloro-6-isopropyl-8-(trifluoromethyl)imidazo[1,2-a]pyridine-2-carbonyl)piperidin-4-yl)oxazolidin-2-one from HCV genotype 1b C-terminal His-tagged NS4B (1 to 261 aa) expressed in baculovirus infected SF9 cells after overnight incubation; design: species or system Hepatitis C virus subtype 1b
Hepatitis C virus [9] = assay: Antiviral activity against Hepatitis C virus genotype 1b infected in human HuH7 cells after 48 hrs by luciferase reporter gene assay; type: functional, organism-based, Hepacivirus hominis; details: Huh-7, 48 h
[10] = Lipophilicity, log D of the compound by chromatographic analysis; type: physicochemical
Summary of the method: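 Lipophilicity was measured chromatographically and reported as ChromLogD; ≥6 replicates.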

Hepatitis C virus [11] = assay: Antiviral activity against Hepatitis C virus genotype 1a; type: functional, Hepacivirus hominis; details: subtype 1a
Hepatitis C virus [12] = assay: Antiviral activity against Hepatitis C virus genotype 1b expressing NS4B V105M mutant infected in human HuH7 cells after 48 hrs by luciferase reporter gene assay; type: functional, organism-based, Hepacivirus hominis; details: Huh-7, 48 h
[13] = Plasma protein binding in beagle dog at 5 uM after 4 hrs by rapid equilibrium dialysis method; type: ADME, cell-free, Canis lupus familiaris; details: read-out: PPB (converted)
Huh-7 = assay: Cytotoxicity against human HuH7 cells at 50 uM after 2 days by Cell Titer Glo assay; type: cell-based; details: huh-7, 48 h
Summary of the method: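 Huh7 cells were exposed to compound at 50 μM for 2 days and scored for cellular toxicity.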

[14] = Toxicity in po dosed PXB mouse assessed as induction of metabolism administered bid every 12 hrs for 7 days; type: organism-based; details: in vivo
Summary of the method: (§2)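 Repeat-dose tolerability study in uninfected PXB mice, run before HCV infection. The test agent was given orally as a phosphate prodrug at 10 and 30 mg/kg b.i.d. for 7 days. Plasma exposure of the parent drug was followed over the course, and liver tissue was taken 12 h after dosing on day 7.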

Mus musculus [15] = assay: AUC (0 to 12 hrs) in PXB mouse assessed as 4-(3-chloro-6-cyclopropyl-8-(trifluoromethyl)imidazo[1,2-a]pyridine-2-carbonyl)-1-((trans)-4-hydroxycyclohexyl)piperazin-2-one level at 10 mg/kg, po; type: ADME, organism-based, Plasma; design: time < 12 hr, dose 10 mg/kg, route oral; details: in vivo
Summary of the method: (§3)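 Single oral dose of the phosphate prodrug at 10 or 30 mg/kg to uninfected PXB mice (n = 3/group). Plasma levels of the parent drug were followed over 12 h, and AUC0−12h was calculated for the parent.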

Rattus norvegicus [16] = assay: Prodrug conversion in CD rat assessed as 4-(3-chloro-6-cyclopropyl-8-(trifluoromethyl)imidazo[1,2-a]pyridine-2-carbonyl)-1-((trans)-4-hydroxycyclohexyl)piperazin-2-one level at 300 mg/kg, po; type: ADME, organism-based; design: dose 300 mg/kg, route oral; details: in vivo; summary of the method: as §1
Hepatitis C virus [17] = assay: Antiviral activity against wild-type Hepatitis C virus genotype 1a infected in PXB mouse assessed as log reduction in viral mRNA titer at 10 to 30 mg/kg, po bid every 12 hrs for 7 days measured after 12 hrs relative to control; type: functional, Hepacivirus hominis, subtype 1a; details: dose mg/kg 10-30
Summary of the method: (§4)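 PXB mice infected with wild-type HCV genotype 1a virus were dosed orally b.i.d. 5−8 weeks after infection with the phosphate prodrug of the lead (10 or 30 mg/kg) for 7 days, n = 4/group. A non-nucleoside NS5B inhibitor at 100 mg/kg b.i.d. served as positive control. Read-out was HCV viral RNA titer (viral load) over the course of treatment.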

Liver = assay: Drug uptake in PXB mouse liver assessed as 4-(3-chloro-6-cyclopropyl-8-(trifluoromethyl)imidazo[1,2-a]pyridine-2-carbonyl)-1-((trans)-4-hydroxycyclohexyl)piperazin-2-one level at 10 to 30 mg/kg, po bid every 12 hrs for 7 days measured 12 hrs post last dose; type: ADME, organism-based; design: dose 10-30 mg/kg, route oral; details: in vivo
Summary of the method: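 Uninfected PXB mice were given the prodrug orally at 10 or 30 mg/kg b.i.d. for 7 days. Liver tissue was taken 12 h after the day-7 dose and the level of parent drug in liver was measured relative to plasma.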

Hepatitis C virus [18] = assay: Antiviral activity against wild-type Hepatitis C virus genotype 1a infected in PXB mouse assessed as log reduction in viral mRNA titer at 10 to 30 mg/kg, po bid every 12 hrs for 7 days measured on day 4 relative to control; type: functional, Hepacivirus hominis, subtype 1a; details: dose mg/kg 10-30; summary of the method: as §4
Mus musculus [19] = assay: AUC (0 to 12 hrs) in PXB mouse assessed as 4-(3-chloro-6-cyclopropyl-8-(trifluoromethyl)imidazo[1,2-a]pyridine-2-carbonyl)-1-((trans)-4-hydroxycyclohexyl)piperazin-2-one level at 30 mg/kg, po; type: ADME, organism-based, Plasma; design: time < 12 hr, dose 30 mg/kg, route oral; details: in vivo; summary of the method: as §3
[20] = Toxicity in po dosed PXB mouse assessed as compound accumulation administered bid every 12 hrs for 7 days; type: organism-based; details: in vivo; summary of the method: as §2
Hepatitis C virus [21] = assay: Antiviral activity against wild-type Hepatitis C virus genotype 1a infected in po dosed PXB mouse assessed as log reduction in viral mRNA titer administered bid every 12 hrs for 7 days measured on day 7 relative to control; type: functional, organism-based; details: Hepacivirus hominis; subtype 1a
Summary of the method: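 PXB mice were infected with HCV genotype 1a wild-type virus and treated 5−8 weeks later (n = 4/group). Oral dosing b.i.d. for 7 days: prodrug at 10 or 30 mg/kg, or positive control at 100 mg/kg. Serum HCV RNA titers (viral load) were followed over the course of dosing.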

Hepatitis C virus [22] = assay: Antiviral activity against Hepatitis C virus genotype 1b expressing NS4B H94N mutant infected in human HuH7 cells after 48 hrs by luciferase reporter gene assay; type: functional, organism-based, Hepacivirus hominis; details: Huh-7, 48 h

Question: For `O=C(c1nc2c(C(F)(F)F)cc(C3CC3)cn2c1Cl)N1CCN([C@H]2CC[C@H](O)CC2)C(=O)C1`, which solubility [1] is on record?
Answer: 11 µg/mL (≈ 22.7 µM)

Question: And the EC50 (Hepatitis C virus [2])?
Answer: 1 nM

Question: What about the fraction unbound at 4 h, 5 µM [3] of the same compound?
Answer: 0.2

Question: And the fraction unbound at 4 h, 5 µM [4]?
Answer: 0.23

Question: What about the AUC(0-t) at 24 h [5] of the same compound?
Answer: 11300 ng·h/mL

Question: And the Activity (Rattus norvegicus [6])?
Answer: Toxic

Question: What about the fraction unbound at 4 h, 5 µM [7] of the same compound?
Answer: 0.17

Question: And the IC50 [8]?
Answer: 53 nM

Question: What about the EC50 (Hepatitis C virus [9]) of the same compound?
Answer: 7 nM

Question: And the chromatographic logD [10]?
Answer: 3.5

Question: What about the EC90 (Hepatitis C virus [11]) of the same compound?
Answer: 29 nM

Question: And the EC50 (Hepatitis C virus [12])?
Answer: 730 nM

Question: And the fraction unbound at 4 h, 5 µM [13]?
Answer: 0.34

Question: And the Activity (Huh-7)?
Answer: Non-toxic

Question: With `O=C(c1nc2c(C(F)(F)F)cc(C3CC3)cn2c1Cl)N1CCN([C@H]2CC[C@H](OP(=O)(O)O)CC2)C(=O)C1` as the compound, how does the solubility [1] read?
Answer: > 1000 µg/mL

Question: What about the MTD at 7 days [14] of the same compound?
Answer: 30 mg/kg

Question: What about the AUC (Mus musculus [15]) of the same compound?
Answer: 15000 ng·h/mL

Question: And the Stability (Rattus norvegicus [16])?
Answer: Unstable

Question: And the FC (Hepatitis C virus [17])?
Answer: 1

Question: And the Drug uptake (Liver)?
Answer: Active

Question: And the FC (Hepatitis C virus [18])?
Answer: 4

Question: What about the AUC (Mus musculus [19]) of the same compound?
Answer: 66000 ng·h/mL

Question: What about the MTD at 7 days [20] of the same compound?
Answer: 10 mg/kg

Question: And the Activity (Hepatitis C virus [21])?
Answer: Dose-dependent effect

Question: What does the source list for `O=C(c1nn2c(C(F)(F)F)cc(C3CC3)cc2c1Cl)N1CCN([C@H]2CC[C@H](O)CC2)C(=O)C1`?
Answer: EC50 (Hepatitis C virus [2]): 0.3 nM; IC50 [8]: 12 nM; EC50 (Hepatitis C virus [9]): 2 nM; EC50 (Hepatitis C virus [22]): 32 nM; chromatographic logD [10]: 4.1; EC50 (Hepatitis C virus [12]): 310 nM; Activity (Huh-7): Non-toxic

Reference: ChEMBL document CHEMBL3124867, “Hepatitis C replication inhibitors that target the viral NS4B protein” (J Med Chem, 2014)
